Source: ChEMBL document CHEMBL1122615, “Design and synthesis of naltrexone-derived affinity labels with nonequilibrium opioid agonist and antagonist activities. Evidence for the existence of different mu receptor subtypes in different tissues” (J Med Chem, 1984)
“And” between values parts separate entries of the source, which are not always exact repeats. Equal values may be shown once. The source made the active and inactive calls. The calls are words filed in the database; no cut-off is given here.

Legend:
Cavia porcellus [1] = species on record: Cavia porcellus; assay: The agonist potency in the guinea pig ileal longitudinal muscle preparation (GPI) was determined relative to morphine as control; type: functional, Muscle tissue
Cavia porcellus [2] = species on record: Cavia porcellus; assay: Compound was tested for persistent effect, percent inhibition of twitch that is not reversed by >=20 washings following 30 -min incubation at 20 nM; type: functional
Mus musculus [3] = species on record: Mus musculus; assay: The agonist potency was assessed by measuring the inhibition of contraction at a single concentration (200 nM); type: functional
Mus musculus [4] = species on record: Mus musculus; assay: Compound was tested for persistent effect, percent inhibition contraction that is not reversed significantly by >=20 washings following a 30 min incubation at 200 nM.; type: functional
[5] = target: Mu-type opioid receptor (Mus musculus) (UniProt P42866); assay: Irreversible antagonist activity at mouse vas deferens mu receptor against DADLE after 30 min at 200 nM; type: functional, tissue-based
[6] = target: Mu-type opioid receptor (Homo sapiens) (UniProt P35372); assay: Irreversible antagonist activity at mu receptor by determining by ileal response to morphine after 30 min incubation at 20 nM; type: functional
[7] = target: Mu-type opioid receptor (Homo sapiens) (UniProt P35372); assay: Compound was tested for irreversible antagonist activity at mu receptor by determining by MVD response to DADLE after 30 min incubation at 20 nM; type: functional
[8] = target: Mu-type opioid receptor (Homo sapiens) (UniProt P35372); assay: Compound was tested for irreversible antagonist activity at mu receptor by determining by MVD response to morphine after 30 min incubation at 200 nM; type: functional
[9] = target: Kappa-type opioid receptor (Homo sapiens) (UniProt P41145); assay: Irreversible antagonist activity at kappa receptor as ileal response to ethylketazocine after 30 min incubation at 20 nM; type: functional
[10] = The relative rate (to beta FNA) in the reaction of Michael acceptors with cysteine at pH 7.4 at 25 degree Celsius in the presence of 13 fold excess cysteine was reported for half-life.; type: ADME
Method in brief: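 Reaction with a 13-fold excess of cysteine at pH 7.4, 25 °C under rapid stirring; aliquots quenched by acidification to pH 1 at timed intervals. Remaining compound quantified by reversed-phase HPLC (UV 254 nm, internal standard), four intervals in duplicate. Half-life taken from the slope of log amount remaining vs time; rate expressed relative to β-FNA.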

Mus musculus [11] = species on record: Mus musculus; assay: (§1) The agonist potency was assessed by measuring the inhibition of contraction at a single concentration (200 nM).; type: functional
Cavia porcellus [12] = species on record: Cavia porcellus; assay: Compound was tested for persistent effect, percent inhibition of twitch that is not reversed by >=20 washings following 30 -min incubation at 20 nM; none; type: functional
Cavia porcellus [13] = species on record: Cavia porcellus; assay: (§2) Compound was tested for persistent effect, percent inhibition of twitch that is not reversed by >=20 washings following 30 -min incubation at 200 nM; type: functional
Mus musculus [14] = species on record: Mus musculus; assay: as §1; type: functional; remark: listed apart in the source
Mus musculus [15] = species on record: Mus musculus; assay: Compound was tested for persistent effect, percent inhibition contraction that is not reversed significantly by >=20 washings following a 30 min incubation at 3 nM.; type: functional
[16] = target: Kappa-type opioid receptor (Homo sapiens) (UniProt P41145); assay: Compound was tested for irreversible antagonist activity at kappa receptor by determining by ileal response to ethylketazocine after 30 min incubation at 10 nM; type: functional
[17] = target: Kappa-type opioid receptor (Homo sapiens) (UniProt P41145); assay: Compound was tested for irreversible antagonist activity at kappa receptor by determining by ileal response to ethylketazocine after 30 min incubation at 200 nM; type: functional
[18] = target: Mu-type opioid receptor (Homo sapiens) (UniProt P35372); assay: Compound was tested for irreversible antagonist activity at mu receptor by determining by ileal response to morphine after 30 min incubation at 10 nM; type: functional
[19] = target: Mu-type opioid receptor (Homo sapiens) (UniProt P35372); assay: Compound was tested for irreversible antagonist activity at mu receptor by determining by ileal response to morphine after 30 min incubation at 200 nM; type: functional
[20] = target: Mu-type opioid receptor (Homo sapiens) (UniProt P35372); assay: Compound was tested for irreversible antagonist activity at mu receptor by determining by MVD response to DADLE after 30 min incubation at 3 nM; type: functional
[21] = target: Mu-type opioid receptor (Homo sapiens) (UniProt P35372); assay: Compound was tested for irreversible antagonist activity at mu receptor by determining by ileal response to morphine after 30 min incubation at 20 nM; type: functional
Cavia porcellus [22] = species on record: Cavia porcellus; assay: Evaluated for the inhibition concentration in the guinea pig ileal longitudinal muscle preparation (GPI); type: functional, Muscle tissue
[23] = target: Mu-type opioid receptor (Homo sapiens) (UniProt P35372); assay: Compound was tested for irreversible antagonist activity at mu receptor by determining by MVD response to DADLE after 30 min incubation at 100 nM; type: functional
[24] = target: Mu-type opioid receptor (Homo sapiens) (UniProt P35372); assay: Compound was tested for irreversible antagonist activity at mu receptor by determining by ileal response to morphine after 30 min incubation at 1000 nM; type: functional
[25] = target: Mu-type opioid receptor (Homo sapiens) (UniProt P35372); assay: Compound was tested for irreversible antagonist activity at mu receptor by determining by MVD response to morphine after 30 min incubation at 100 nM; type: functional
[26] = target: Kappa-type opioid receptor (Homo sapiens) (UniProt P41145); assay: (§3) Compound was tested for irreversible antagonist activity at kappa receptor by determining by ileal response to ethylketazocine after 30 min incubation at 1000 nM; type: functional
Cavia porcellus [27] = species on record: Cavia porcellus; assay: as §2; type: functional; remark: listed apart in the source
[28] = target: Mu-type opioid receptor (Homo sapiens) (UniProt P35372); assay: Compound was tested for irreversible antagonist activity at mu receptor by determining by MVD response to Morphine after 30 min incubation at 200 nM; type: functional
[29] = target: Mu-type opioid receptor (Homo sapiens) (UniProt P35372); assay: Compound was tested for irreversible antagonist activity at mu receptor by determining by MVD response to ethylketazocine after 30 min incubation at 200 nM; type: functional
Mus musculus [30] = species on record: Mus musculus; assay: The agonist potency was assessed by measuring the inhibition of contraction at a single concentration (30 nM).; type: functional
[31] = target: Mu-type opioid receptor (Homo sapiens) (UniProt P35372); assay: Compound was tested for irreversible antagonist activity at mu receptor by determining by MVD response to DADLE after 30 min incubation at 30 nM; type: functional
[32] = as §3; type: functional
Cavia porcellus [33] = species on record: Cavia porcellus; assay: Compound was tested for persistent effect, percent inhibition of twitch that is not reversed by >=20 washings following 30 -min incubation at 200 nM; none; type: functional
[34] = target: Kappa-type opioid receptor (Homo sapiens) (UniProt P41145); assay: Compound was tested for irreversible antagonist activity at kappa receptor by determining by ileal response to ethylketazocine after 30 min incubation at 20 nM; type: functional
Mus musculus [35] = species on record: Mus musculus; assay: Compound was tested for persistent effect, percent inhibition contraction that is not reversed significantly by >=20 washings following a 30 min incubation at 20 nM.; type: functional
[36] = target: Mu-type opioid receptor (Homo sapiens) (UniProt P35372); assay: Compound was tested for irreversible antagonist activity at mu receptor by determining by MVD response to DADLE after 30 min incubation at 10 nM; type: functional
[37] = target: Mu-type opioid receptor (Homo sapiens) (UniProt P35372); assay: Compound was tested for irreversible antagonist activity at mu receptor by determining by MVD response to DADLE after 30 min incubation at […]; type: functional
[38] = target: Mu-type opioid receptor (Homo sapiens) (UniProt P35372); assay: Compound was tested for irreversible antagonist activity at mu receptor by determining by MVD response to morphine after 30 min incubation at 20 nM; type: functional

Mu-type opioid receptor (Mus musculus), sequence (P42866 whole entry): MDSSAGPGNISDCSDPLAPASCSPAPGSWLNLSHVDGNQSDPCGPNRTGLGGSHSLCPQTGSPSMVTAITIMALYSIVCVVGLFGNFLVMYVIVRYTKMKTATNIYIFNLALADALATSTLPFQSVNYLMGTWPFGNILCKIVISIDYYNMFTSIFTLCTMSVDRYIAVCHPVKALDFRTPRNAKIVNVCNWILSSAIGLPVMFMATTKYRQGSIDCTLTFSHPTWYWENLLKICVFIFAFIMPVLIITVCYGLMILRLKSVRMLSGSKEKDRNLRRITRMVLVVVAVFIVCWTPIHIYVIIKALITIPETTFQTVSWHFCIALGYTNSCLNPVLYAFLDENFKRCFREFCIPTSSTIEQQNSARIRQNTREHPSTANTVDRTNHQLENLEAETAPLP
Kappa-type opioid receptor (Homo sapiens), sequence (P41145 whole entry): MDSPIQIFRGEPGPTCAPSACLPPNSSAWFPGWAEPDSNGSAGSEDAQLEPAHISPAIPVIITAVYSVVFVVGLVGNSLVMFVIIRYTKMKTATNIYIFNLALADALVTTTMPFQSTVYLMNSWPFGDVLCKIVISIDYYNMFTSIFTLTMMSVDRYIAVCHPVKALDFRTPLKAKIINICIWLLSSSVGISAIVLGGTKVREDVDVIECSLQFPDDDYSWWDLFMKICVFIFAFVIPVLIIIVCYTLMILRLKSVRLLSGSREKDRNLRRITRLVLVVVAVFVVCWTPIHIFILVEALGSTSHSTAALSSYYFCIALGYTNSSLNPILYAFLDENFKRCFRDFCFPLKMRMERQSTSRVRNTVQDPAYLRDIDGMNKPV
Mu-type opioid receptor (Homo sapiens), sequence (P35372 whole entry): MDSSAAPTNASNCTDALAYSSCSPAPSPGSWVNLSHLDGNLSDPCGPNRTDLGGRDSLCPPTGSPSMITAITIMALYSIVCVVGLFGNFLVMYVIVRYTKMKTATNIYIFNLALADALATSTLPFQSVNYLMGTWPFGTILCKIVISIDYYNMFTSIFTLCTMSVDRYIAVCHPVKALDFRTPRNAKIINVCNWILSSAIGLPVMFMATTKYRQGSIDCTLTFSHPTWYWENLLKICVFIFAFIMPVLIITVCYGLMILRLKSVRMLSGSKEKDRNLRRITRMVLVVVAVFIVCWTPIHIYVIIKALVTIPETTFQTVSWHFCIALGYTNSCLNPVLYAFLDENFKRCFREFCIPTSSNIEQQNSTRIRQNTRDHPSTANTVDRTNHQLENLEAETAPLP

Compound	Potency (Cavia porcellus [1])	Ratio [5]	Ratio [6]	Ratio [8]	Ratio [9]	Relative rate [10]	Agonist potency (Mus musculus [11])	Ratio [17]	Ratio [19]	also measured
O=C(N[C@@H]1CC[C@@]2(O)[C@H]3Cc4ccc(O)c5c4[C@@]2(CCN3CC2CC2)[C@H]1O5)c1ccccc1	201	1	1.4	1.9	0.91	–	–	–	–	Inhibition (Cavia porcellus [2]): 39%; Agonist potency (Mus musculus [3]): 29 nM; Inhibition (Mus musculus [4]): 50%; Ratio [7]: 2.3
CC(=O)/C=C/C(=O)N[C@@H]1CCC2(O)C3Cc4ccc(O)c5c4C2(CCN3CC2CC2)C1O5 (stereo not given in full)	4.5	5	12.5	30	0.9	225	31	–	–	inhibition (Cavia porcellus [12]): inactive
6beta-[(Chloromercuri)acetamido]-17-(cyclopropyl-methyl)-4,5alpha-epoxy-3,14-duhydroxymorphinan Methanesulphonate [listing 1 of 2 here]	–	2.6 and 0.9	–	0.57	1	–	–	1.3	4.2	Potency (Cavia porcellus [1]; Muscle tissue): 50; inhibition (Cavia porcellus [13]): 26%; Potency (Mus musculus [14]): 54 nM; inhibition (Mus musculus [15]): 20%; Ratio [16]: 0.74; Ratio [18]: 0.75; Ratio [20]: 1.1; Ratio [21]: 1.2
6beta-[(Chloromercuri)acetamido]-17-(cyclopropyl-methyl)-4,5alpha-epoxy-3,14-duhydroxymorphinan Methanesulphonate [listing 2 of 2 here]	–	–	–	–	–	–	–	–	–	IC50 (Cavia porcellus [22]): 300 nM
COC(=O)/C=C/C(=O)N[C@@H]1CC[C@@]2(O)[C@H]3Cc4ccc(O)c5c4[C@@]2(CCN3CC2CC2)[C@H]1O5	5	1.1	6	10.6	1	1	–	–	–	Ratio [23]: 1.8; Ratio [24]: 18.8; Ratio [25]: 3.9; Ratio [26]: 1.3
O=C(CN1C(=O)C=CC1=O)N[C@@H]1CCC2(O)C3Cc4ccc(O)c5c4C2(CCN3CC2CC2)C1O5 (stereo not given in full)	0.6	1.8	1.5	–	0.71	450	240 nM	0.92	3.3	Inhibition (Cavia porcellus [27]): 59%; Inhibition (Cavia porcellus [2]): 21%; Ratio [28]: 30; Ratio [29]: 0.71
COC(=O)C=CC(=O)N[C@@H]1CCC2(O)C3Cc4ccc(O)c5c4C2(CCN3CC2CC2)C1O5 (stereo not given in full)	–	–	–	–	–	0.5	–	–	–	–
C=CCN1CCC23c4c5ccc(O)c4OC2[C@H](NC(=O)/C=C/C(=O)OC)CCC3(O)C1C5 (stereo not given in full)	5.8	1.1	2.2	4	1	–	–	–	6.4	Inhibition (Cavia porcellus [27]): 40%; Agonist potency (Mus musculus [30]): 34; Ratio [31]: 1.7; Ratio [32]: 1.9
O=C(CSSc1ccccc1[N+](=O)[O-])N[C@@H]1CCC2(O)C3Cc4ccc(O)c5c4C2(CCN3CC2CC2)C1O5 (stereo not given in full)	1.1	0.98	1.3	1.8	0.5	–	70	1.3	2.5	inhibition (Cavia porcellus [33]): inactive
COC(=O)CCC(=O)N[C@@H]1CCC2(O)C3Cc4ccc(O)c5c4C2(CCN3CC2CC2)C1O5 (stereo not given in full)	5.3	–	–	–	–	–	–	–	–	Inhibition (Cavia porcellus [27]): 10%; Ratio [34]: 1; Ratio [21]: 0.92
O=C(N[C@@H]1CCC2(O)C3Cc4ccc(O)c5c4C2(CCN3CC2CC2)C1O5)C(=O)c1ccccc1 (stereo not given in full)	24	0.87	1.48	6.5	0.93	–	51	–	–	Inhibition (Cavia porcellus [2]): 22%; Inhibition (Mus musculus [35]): 44%; Ratio [36]: 0.56; Ratio [7]: 0.51
O=C1C=CC(=O)N1[C@@H]1CCC2(O)C3Cc4ccc(O)c5c4C2(CCN3CC2CC2)C1O5 (stereo not given in full)	2	0.81	1.3	1.1	0.94	450	52	1.4	1.3	Inhibition (Mus musculus [4]): 35%
C#CC(=O)N[C@@H]1CCC2(O)C3Cc4ccc(O)c5c4C2(CCN3CC2CC2)C1O5 (stereo not given in full)	56	1.3	2.6	–	0.84	–	–	–	–	Inhibition (Cavia porcellus [2]): 53%; Inhibition (Mus musculus [35]): 50%; Ratio [7]: 1.06; Ratio [37]: 1.5; Ratio [38]: 5
CCOc1ccc2c(c1)C1(C)CCN(CC3CC3)C(C2=O)C1C (stereo not given) [ETHYLKETAZOCINE]	–	–	–	–	–	–	–	–	–	IC50 (Cavia porcellus [22]; Cavia porcellus, Muscle tissue): 9.73 nM
O=C(CBr)N[C@@H]1CCC2(O)C3Cc4ccc(O)c5c4C2(CCN3CC2CC2)C1O5 (stereo not given in full)	58	1.5	3.3	1.4	0.73	–	31	0.78	1.7	Inhibition (Mus musculus [4]): 20%
C=C(Cl)C(=O)N[C@@H]1CCC2(O)C3Cc4ccc(O)c5c4C2(CCN3CC2CC2)C1O5 (stereo not given in full)	1.1	1.6	13.4	6	0.93	0.4	–	0.88	–	inhibition (Cavia porcellus [33]): inactive; Agonist potency (Mus musculus [3]): 44
